Measurements reported in ChEMBL document CHEMBL1140051, “Discovery of novel Cdc25 phosphatase inhibitors with micromolar activity based on the structure-based virtual screening” (J Med Chem, 2008).

Legend:
[1] = molecular target: T1, M-phase inducer phosphatase 1 (Homo sapiens) (UniProt P30304); assay: Inhibition of Cdc25A (336-523) expressed in Escherichia coli at 50 uM
T1 sequence (whole entry): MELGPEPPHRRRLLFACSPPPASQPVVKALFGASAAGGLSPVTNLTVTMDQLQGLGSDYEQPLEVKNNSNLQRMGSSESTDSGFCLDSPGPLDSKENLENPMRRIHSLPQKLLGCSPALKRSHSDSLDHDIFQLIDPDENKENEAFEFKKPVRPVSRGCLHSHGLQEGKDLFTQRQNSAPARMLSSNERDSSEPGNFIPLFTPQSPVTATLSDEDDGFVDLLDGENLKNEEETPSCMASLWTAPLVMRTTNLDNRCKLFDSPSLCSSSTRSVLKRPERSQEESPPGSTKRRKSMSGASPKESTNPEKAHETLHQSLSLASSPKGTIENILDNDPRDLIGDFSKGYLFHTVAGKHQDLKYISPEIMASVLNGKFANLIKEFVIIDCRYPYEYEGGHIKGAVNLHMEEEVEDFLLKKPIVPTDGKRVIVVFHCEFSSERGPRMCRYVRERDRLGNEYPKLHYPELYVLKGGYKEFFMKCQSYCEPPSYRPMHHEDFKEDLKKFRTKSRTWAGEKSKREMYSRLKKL

[2] = molecular target: T2, M-phase inducer phosphatase 2 (Homo sapiens) (UniProt P30305); assay: Inhibition of Cdc25B (378-566) expressed in Escherichia coli at 50 uM
T2 sequence (whole entry): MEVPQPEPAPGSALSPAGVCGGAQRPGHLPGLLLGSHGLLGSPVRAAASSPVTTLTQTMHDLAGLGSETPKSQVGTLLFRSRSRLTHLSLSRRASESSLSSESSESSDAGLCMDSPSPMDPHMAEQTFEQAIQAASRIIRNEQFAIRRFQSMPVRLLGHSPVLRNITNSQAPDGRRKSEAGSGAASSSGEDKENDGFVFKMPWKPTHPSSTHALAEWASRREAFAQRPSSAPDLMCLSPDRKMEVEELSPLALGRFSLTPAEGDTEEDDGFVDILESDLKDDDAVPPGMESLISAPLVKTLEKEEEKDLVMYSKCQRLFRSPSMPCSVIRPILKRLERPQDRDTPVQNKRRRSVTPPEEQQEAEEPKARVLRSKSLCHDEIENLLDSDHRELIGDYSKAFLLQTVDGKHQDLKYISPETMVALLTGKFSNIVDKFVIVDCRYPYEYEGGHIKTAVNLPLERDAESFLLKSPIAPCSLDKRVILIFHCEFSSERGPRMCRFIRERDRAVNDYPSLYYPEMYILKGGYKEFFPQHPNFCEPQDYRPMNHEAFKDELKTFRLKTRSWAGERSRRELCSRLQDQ

[3] = molecular target: T3, M-phase inducer phosphatase 1 (Homo sapiens, UniProt P30304); assay: Inhibition of Cdc25A (336-523) expressed in Escherichia coli
T3 sequence (P30304 whole entry): T1 sequence (whole entry)
Summary of the method: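 Inhibitor added in DMSO. 20 min at room temperature, stopped with 1 mM orthovanadate (final). IC50 determined at least three times and averaged.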

[4] = molecular target: T4, M-phase inducer phosphatase 2 (Homo sapiens, UniProt P30305); assay: Inhibition of Cdc25B (378-566) expressed in Escherichia coli
T4 sequence (P30305 whole entry): T2 sequence (whole entry)

[5] = molecular target: T3, M-phase inducer phosphatase 1; assay: Binding affinity to Cdc25A (336-523) expressed in Escherichia coli by steady-state kinetic assay
[6] = Inhibition of Cdc25A R501A mutant
[7] = Inhibition of Cdc25A R501K mutant
[8] = Inhibition of Cdc25B R544A mutant
[9] = Inhibition of Cdc25B R544K mutant

inhibition [1] [%] | inhibition [2] [%] | IC50 [3] [µM] | IC50 [4] [µM] | Ki [5] [µM] | IC50 [6] [µM] | IC50 [7] [µM] | IC50 [8] [µM] | IC50 [9] [µM] | SMILES
> 70 | > 70 |  |  |  |  |  |  |  | Cc1ccc(NC2=NC(=O)/C(=C/C=C/c3ccco3)S2)cc1C
> 70 | > 70 |  |  |  |  |  |  |  | Cc1ccc(-c2nnc(SCC(=O)c3ccc(O)c(O)c3)n2-c2ccc(Cl)cc2)cc1
> 70 | > 70 | 3.31 | 12.6 | 29.2 |  |  |  |  | N#CC1=C(S)N(c2ccccc2)C(/C=C/c2ccc(-c3ccc(Cl)cc3)o2)NC1=O (configuration not stated)
 |  | 4.27 | 5.44 | 21.4 |  |  |  |  | Cc1ccc(/N=C2N=C(O)/C(=C/C=C/c3ccco3)S\2)cc1C
 |  | 4.56 | 23.6 |  |  |  |  |  | CC1=C(SCCO)C(=O)c2ccccc2C1=O
> 70 | > 70 | 3.28 | 4.67 |  |  |  |  |  | C=CCn1c(SCC(=O)c2ccc(O)c(O)c2)nnc1-c1cccc(Cl)c1
> 70 | > 70 | 4.07 | 14.2 | 20.4 | 12.1 | 6.09 | 16 | 17.4 | COc1ccc(-n2nnc(SCC(=O)c3ccc(O)c(O)c3)n2)cc1
